Compound activity (PubChem BioAssay)
OX1R antag-1 = antagonists of human orexin 1 receptor (OX1R) | O43613 | OX1R-expressing cells, FRET antagonist read-out | inhibition, % at 6.6 µM | actives 1.8% (n = 330,000); in the data active means inhibition mostly above about 38%, no sharp cut-off; inactive means mostly below about 40%
Target sequence (O43613 whole entry, looked up): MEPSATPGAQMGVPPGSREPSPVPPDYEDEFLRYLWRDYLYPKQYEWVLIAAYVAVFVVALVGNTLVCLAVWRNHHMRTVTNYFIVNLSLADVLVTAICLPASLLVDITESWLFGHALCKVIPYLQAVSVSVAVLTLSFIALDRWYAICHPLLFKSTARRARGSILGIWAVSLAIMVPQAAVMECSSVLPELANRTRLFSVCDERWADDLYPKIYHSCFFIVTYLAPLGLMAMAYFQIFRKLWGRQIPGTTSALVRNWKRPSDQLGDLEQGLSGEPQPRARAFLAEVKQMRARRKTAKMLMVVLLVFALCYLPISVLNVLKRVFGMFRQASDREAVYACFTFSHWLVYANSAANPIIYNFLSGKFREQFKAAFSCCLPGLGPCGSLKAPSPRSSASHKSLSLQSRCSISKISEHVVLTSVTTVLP
CHO parental Ca = counter-screen: ATP calcium response change in parental CHO cells; parental CHO-K1, ATP-induced calcium, Fluo-8 fluorescence; inhibition, % at 5.6 µM; actives 0.63% (n = 330,000);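 active means inhibition above that plate's mean sample inhibition plus 3 SD, cut at about 26% in these data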
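test system = CHO parental line | reagent = ATP stimulus | measured by = intracellular calcium via Fluo-8 no-wash fluorescent dye | control set = ATP and no-ATP DMSO wells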
TAAR1 ag = human TAAR1 agonism. Q96RJ0. CHO RD-HGA16 TAAR1, Fluo-8 calcium fluorescence; vehicle wells 0%, saturating PEA agonist 100%. activation, % at 3 µM. actives 0.99% (n = 360,000). AID 624467;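 active means activation above the mean activation of all test compounds in the run plus 3 SD, cut at about 38% in these data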
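Test system: RD-HGA16 (CHO) cells co-expressing Gα16 and hTAAR1 | Doses: Single dose, 3 µM | Schedule: 17-24 h seeding, 75 min 37 °C dye, 30 min RT | Evaluation: % activation from peak over basal fluorescence ratio, DMSO-to-PEA scaled | Technique: Kinetic Fluo-8 calcium fluorescence | Benchmarks: Low control DMSO, high control PEA (EC100)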
GPR7 antag = human neuropeptides B/W receptor 1 antagonism. GPR7-expressing cells, fluorescence antagonist assay. inhibition, % at 4.4 µM. actives 1.1% (n = 290,000). P48145; in the data active means inhibition above about 16%, passing the limit was not always enough;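 further: cells stimulated with the agonist NPW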
OX1R antag-2 = antagonists of human orexin 1 receptor | CHO/OX1R cells, Fluo-8 calcium fluorescence, orexin A | inhibition, % at 5 µM | O43613 | actives 0.43% (n = 330,000);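 active means inhibition above its plate's threshold, mean inhibition of all tested compounds on the plate plus 3 SD, cut at about 37% in these data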
TAAR1 antag = antagonists of human TAAR1; Q96RJ0; CHO RD-HGA16 TAAR1, Fluo-8 calcium fluorescence, antagonist; inhibition, % at 3 µM; actives 1.5% (n = 360,000); AID 624466;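 active means inhibition above a per-plate cutoff, the mean inhibition of test compounds on that plate plus 3 SD, cut at about 49% in these data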
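System: RD-HGA16 CHO cells with stable hTAAR1 and Gα16 | Probe or stimulus: EC80 β-phenethylamine stimulus | Dosing: 3 µM, single point | Times: Dye loading 75 min at 37 °C, then 30 min room temperature | Measured by: Fluo-8 calcium-sensitive fluorescence | Read-out basis: % inhibition of agonist calcium response | Replicates: n of 1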
GPR7 antag conf = human GPR7 antagonism, confirmation assay | shares compounds with GPR7 antag | GPR7-expressing cells, calcium fluorescence antagonist mode | inhibition, % at 4.4 µM | actives 52% (n = 2,400); in the data active means inhibition above about 24%;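 further: stimulated with the GPR7 agonist NPW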
MCHR1 antag = counter-screen for GPR7 antagonists: antagonists of human MCHR1; actives 62% (n = 2,400); shares compounds with GPR7 antag; MCHR1-expressing cells, fluorescence antagonist assay; AID 2148; inhibition, % at 4.4 µM; in the data active means inhibition above about 22%
A number is an active result; – = inactive; · = no result shown. A selection: hits, their analogues and other compounds. The true share with any hit is near 4.6%.

SMILES	OX1R antag-1	CHO parental Ca	TAAR1 ag	GPR7 antag	OX1R antag-2	TAAR1 antag	GPR7 antag conf	MCHR1 antag
c1ccc2nc(-c3ccc(N4CCOCC4)cc3)ccc2c1	–	–	–	–	–	–	·	·
COc1ccc(N2CCN(c3oc(COc4ccc(Cl)cc4)nc3C#N)CC2)cc1	–	–	–	38.9	–	–	40.1	32.7
Cc1cc(C)c(OCC(=O)Nc2cccc(NC(=O)c3ccco3)c2)c(Br)c1	64	32	–	–	–	52	·	·
N/C(=N\c1nc2c(c(=O)[nH]1)CCCC2)Nc1ccccc1	–	–	–	30.8	–	–	–	–
CSCCC(NC(=O)COc1ccccc1)C(=O)N(C)CC(=O)Nc1ccc(Cl)cc1 (configuration not stated)	–	–	–	·	–	–	·	·
O=C(CNS(=O)(=O)c1ccccc1)OCC(=O)c1ccc(OC(=O)c2ccccc2)cc1	–	–	–	24	–	–	26	39
COc1cccc(CNCCc2c[nH]c3ccccc23)c1OCc1ccccc1	–	–	–	56.1	–	53.9	59.9	67.2
O=C(Nc1ccc2ccccc2c1)C(c1ccccc1)n1c(=O)c(-c2cc3ccccc3[nH]2)nc2ccccc21 (configuration not stated)	·	·	–	·	·	–	·	·
CC(C)CC(=O)N1CCN(c2ccc([N+](=O)[O-])c(NCc3ccccc3)c2)CC1	–	–	–	36.4	–	–	25.6	45.0
CN(C)CCCN(C(=O)c1ccc(S(=O)(=O)N(C)C2CCCCC2)cc1)c1nc2ccc(Br)cc2s1	–	–	–	21.7	–	–	50.4	54.8
CCOc1ccc(S(=O)(=O)N2CCN(Cc3ccccc3)CC2)cc1	–	–	–	28	–	–	–	28
O=C(NCCCN1CCOCC1)c1cc(Cl)ccc1[N+](=O)[O-]	–	–	–	–	–	–	·	·
Cc1ccc2nsnc2c1NC(=O)c1ccc([N+](=O)[O-])cc1	–	–	–	–	–	–	·	·
CCOC(=O)c1ccc(CNC(=O)c2cc(COc3ccccc3SC)on2)o1	–	–	–	44	–	–	–	45
C#CCNC(=O)C1=C[C@H](c2cn(C(C)=O)c3ccccc23)C[C@H](OCc2ccc(CO)cc2)O1	–	–	44.1	38.3	–	49.2	–	38.1
NC(=O)c1cccc(-c2coc3c(C(=O)NCc4cccnc4)cccc23)c1	·	·	–	·	·	–	·	·
Clc1ccc(C(c2nnnn2CCc2ccccc2)N2CCSCC2)cc1 (configuration not stated)	–	–	–	28	–	–	31	41
Cc1ccc(OCCCCn2cnc3ccccc32)cc1	–	–	–	–	–	–	·	·
Cn1ccnc1C1CCCCN1Cc1nc(-c2ccc(Cl)cc2)no1 (configuration not stated)	–	–	–	26.1	–	–	34.1	21.8
COc1ccc(CN(C)CC(O)COC(c2ccc(OC)cc2)c2ccc(OC)cc2)cc1 (configuration not stated)	–	–	–	28	–	–	42	31
COc1cc(CCC(=O)Nc2ccc(C)c(S(=O)(=O)N3CCCCCC3)c2)cc(OC)c1OC	–	–	–	·	–	50	·	·
C[C@H]1CN([C@@H](C)CO)S(=O)(=O)c2ccc(Br)cc2O[C@H]1CN(C)S(=O)(=O)c1ccccc1	·	·	–	·	·	–	·	·
C[C@@H]1CN([C@@H](C)CO)C(=O)CCCn2nncc2CO[C@H]1CN(C)Cc1ccc(O)cc1	·	·	–	·	·	–	·	·
Cc1nn(-c2ccc(F)cc2)c(Cl)c1/C=C(\CC(=O)O)c1nc2ccccc2s1	–	–	–	31.4	–	–	–	–
C=CCNc1sc(C(=O)c2ccc(C)cc2)c(N)c1C#N	–	–	–	–	–	–	·	·
SMILES	OX1R antag-1	CHO parental Ca	TAAR1 ag	GPR7 antag	OX1R antag-2	TAAR1 antag	GPR7 antag conf	MCHR1 antag
CCOc1c(C(N)=O)cc([N+](=O)[O-])cc1[N+](=O)[O-]	–	–	–	–	–	–	·	·
CCOC(=O)c1[nH]c(C)c(C(=O)OCC)c1C	–	–	–	–	–	–	·	·
Cc1ccc2c(c1)C(=O)N1c3cc(C)c(C)cc3NC(=O)C1C(=O)N2 (configuration not stated)	·	·	–	·	·	–	·	·
COc1ccc(C2=NN(c3ccccc3)C(=O)/C2=C\c2ccc(O)c(OC)c2)cc1	–	–	–	30.5	–	–	–	25.8
Cc1cccc(OCCn2cc(/C=N/NC(=O)c3ccncc3)c3ccccc32)c1	–	–	–	–	–	–	·	·
O=C(Nc1ccc2oc(-c3cccnc3)nc2c1)c1cccnc1	–	–	–	–	–	–	·	·
Cn1cc(CN2CCCC(C(=O)Nc3ccc(-c4cccc(F)c4)cc3)C2)cn1 (configuration not stated)	–	–	–	39.1	–	–	42.0	64.5
Cc1ccc(-c2nc3c4ccccc4ccn3c2Cc2ccccc2C(F)(F)F)cc1	·	·	–	·	·	–	·	·
COc1cc(CC(=O)OCC(=O)Nc2sccc2C(N)=O)cc(OC)c1OC	–	–	–	–	–	63	·	·
Cc1cc2oc(=O)cc(CNc3ccccc3F)c2cc1O	–	–	–	38.0	–	–	44.1	68.1
O=C(OCc1cc(=O)n2ccsc2n1)C1(c2ccccc2)CC1	·	·	–	·	·	–	·	·
CCN(C(=O)COC(=O)Cn1cnc2c1c(=O)n(C)c(=O)n2C)C1CCS(=O)(=O)C1 (configuration not stated)	–	–	–	28.7	–	–	–	–
CCOc1ccc(NC(=O)Nc2ccc3c(c2)N(C)C(=O)CS3)cc1	–	–	–	–	–	52.0	·	·
Cn1nc(C(C)(C)C)cc1C(=O)NCC1CCN(C(=O)C(=O)c2cc3ccccc3o2)CC1	·	·	–	·	·	–	·	·
COc1ccc(NC(=O)Cn2c3ccccc3c3nc4n(c(=O)c32)CCS4)cc1OC	–	–	–	–	–	–	·	·
Cc1cc(-c2csc(N)n2)c(C)n1CCC(C)C	–	–	–	–	–	–	·	·
CCOc1ncccc1C(=O)Nc1ccc(OC)c(S(=O)(=O)N2CCCCC2)c1	–	–	–	–	–	–	·	·
Cc1ccsc1C(=O)OCC(=O)c1cc(C)n(C)c1C	–	–	–	·	–	–	·	·
